Assay outcomes: PubChem, The Scripps Research Institute Molecular Screening Center
TAAR1 antagonist: human TAAR1 antagonism; CHO RD-HGA16 TAAR1, Fluo-8 calcium fluorescence, antagonist; inhibition, % at 3 µM; actives 1.5% (n = 360,000);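 active = inhibition above a per-plate cutoff, the mean inhibition of test compounds on that plate plus 3 SD, cut at about 49% in these data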
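Test system: CHO RD-HGA16 cells bearing hTAAR1 | Reagent: β-PEA, EC80 | Compound dosing: 3 µM, single point | Schedule: Dye loading 75 min at 37 °C, then 30 min room temperature | Signal: Calcium fluorescence with Fluo-8 | Evaluation: Percent inhibition of PEA-evoked calcium signal, max/basal emission ratio | Control set: DMSO-only wells and EC80 β-PEA-stimulated wells | Repeats: Singlicate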
CHO parental Ca: counter-screen for OX1R antagonists: effect in parental CHO cells; parental CHO-K1, ATP-induced calcium, Fluo-8 fluorescence; inhibition, % at 5.6 µM; actives 0.63% (n = 330,000); AID 463079;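 active = inhibition above that plate's mean sample inhibition plus 3 SD, cut at about 26% in these data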
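Assay system – parental CHO cells · Reagent – ATP stimulus · Detection – intracellular calcium via Fluo-8 no-wash fluorescent dye · Evaluation – percent inhibition of ATP-evoked calcium rise, normalized to controls · Controls – ATP wells versus no-ATP DMSO wells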
TAAR1 agonist: human TAAR1 agonism; Q96RJ0; CHO RD-HGA16 TAAR1, Fluo-8 calcium fluorescence; vehicle wells 0%, saturating PEA agonist 100%; activation, % at 3 µM; actives 0.99% (n = 360,000); AID 624467;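 active = activation above the mean activation of all test compounds in the run plus 3 SD, cut at about 38% in these data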
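Benchmarks: low control DMSO, high control PEA (EC100); System: CHO RD-HGA16 cells carrying human TAAR1 plus Gα16; Detection: Fluo-8 fluorescence, 5 s baseline then 140 s kinetic read; Schedule: 17-24 h plating, Fluo-8 75 min 37 °C, 30 min RT; Read-out basis: % activation from peak over basal fluorescence ratio, DMSO-to-PEA scaled.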
OX1R antag-1: blocks the human orexin 1 receptor. actives 0.43% (n = 330,000). O43613. CHO/OX1R cells, Fluo-8 calcium fluorescence, orexin A. inhibition, % at 5 µM;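 active = inhibition above its plate's threshold, mean inhibition of all tested compounds on the plate plus 3 SD, cut at about 37% in these data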
GPR7 antagonist: antagonists of human GPR7 (neuropeptides B/W receptor 1) | GPR7-expressing cells, fluorescence antagonist assay | inhibition, % at 4.4 µM | actives 1.1% (n = 290,000) | AID 1861; in the data active = inhibition above about 16%, passing the limit was not always enough;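 also: cells stimulated with the agonist NPW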
Target sequence (P48145 whole entry, looked up): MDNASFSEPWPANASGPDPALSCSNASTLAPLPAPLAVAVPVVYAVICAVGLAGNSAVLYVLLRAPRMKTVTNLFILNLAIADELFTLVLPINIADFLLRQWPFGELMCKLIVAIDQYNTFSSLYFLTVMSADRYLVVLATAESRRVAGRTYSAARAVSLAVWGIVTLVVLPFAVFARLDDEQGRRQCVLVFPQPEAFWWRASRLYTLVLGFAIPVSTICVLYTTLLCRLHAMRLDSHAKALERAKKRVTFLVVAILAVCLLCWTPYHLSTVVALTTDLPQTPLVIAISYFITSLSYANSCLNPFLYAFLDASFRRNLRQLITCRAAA
OX1R antag-2: OX1R (human) antagonism. actives 1.8% (n = 330,000). O43613. OX1R-expressing cells, FRET antagonist read-out. inhibition, % at 6.6 µM; in the data active = inhibition mostly above about 38%, no sharp cut-off; inactive = mostly below about 40%
GPR7 antag cf: confirmation of human GPR7 antagonists | GPR7-expressing cells, calcium fluorescence antagonist mode | actives 52% (n = 2,400) | AID 1952 | inhibition, % at 4.4 µM | shares compounds with GPR7 antagonist; in the data active = inhibition above about 24%;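 also: stimulated with the GPR7 agonist NPW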
MCHR1 antagonist: counter-screen for GPR7 antagonists: antagonists of human MCHR1; AID 2148; shares compounds with GPR7 antagonist; inhibition, % at 4.4 µM; actives 62% (n = 2,400); MCHR1-expressing cells, fluorescence antagonist assay; in the data active = inhibition above about 22%
OX1R Ca confirm: OX1R (human) antagonism, confirmed; shares compounds with OX1R antag-1; CHO/OX1R cells, orexin A calcium Fluo-8 fluorescence; inhibition, % at 5 µM; actives 38% (n = 1,100); in the data active = inhibition above about 29%
CHO Ca counter: counter-screen for OX1R antagonists: effect in parental CHO cells. shares compounds with OX1R antag-1. parental CHO-K1, ATP-induced calcium, Fluo-8 fluorescence. inhibition, % at 5.6 µM. actives 9.3% (n = 1,100). AID 492965;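 active = inhibition above a per-plate limit, the mean inhibition of that plate's test compounds plus 3 SD, cut at about 25% in these data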
OX1R HTRF confirm: confirmation of human orexin 1 receptor antagonists, HTRF format; shares compounds with OX1R antag-2; OX1R-expressing cells, HTRF antagonist assay; inhibition, % at 6.6 µM; actives 49% (n = 1,800); AID 492964; in the data active = inhibition above about 55%;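 also: CHO cells expressing OX1R stimulated with orexin A at about EC80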
CHO-K1 HTRF cnt: signal in parental CHO-K1 cells, OX1R antagonist counter-screen; shares compounds with OX1R antag-2; HTRF counterscreen; inhibition, % at 6.6 µM; actives 48% (n = 1,800); AID 493232; in the data active = inhibition above about 17%
Large screens that a line does not name were inactive (follow-up assays come after a bar, where shown). In the library only some 4.6% were active in any assay of this set; here they are far more common.

N=c1c(C(=O)NCCc2ccccc2)cc2c(=O)n3ccccc3nc2n1CC1CCCO1 (centres undefined)	GPR7 antagonist 48, OX1R antag-2 88 | GPR7 antag cf 34 | MCHR1 antagonist inactive | OX1R HTRF confirm 83 | CHO-K1 HTRF cnt 62
C/C(CC(=O)Nc1ccccc1)=N\NC(=O)COc1ccc(C)cc1Br	none
CCOC(=O)/C(=C\C=C1/Sc2ccccc2N1CC)C(C)=O	GPR7 antagonist 28 | GPR7 antag cf inactive | MCHR1 antagonist 36 | OX1R Ca confirm 34 | CHO Ca counter 35
CC1(C(=O)NS(=O)(=O)c2ccc(Cl)cc2)CCN1C(=O)C1(c2ccc(Cl)cc2)CCC1 (centres undefined)	none (no result: CHO parental Ca, OX1R antag-1, GPR7 antagonist, OX1R antag-2)
COC(=O)c1c(C)[nH]c(C(=O)COC(=O)CCNS(=O)(=O)c2cccc(C(F)(F)F)c2)c1C	none (no result: GPR7 antagonist) | OX1R Ca confirm inactive | CHO Ca counter inactive
CCCCCc1ccc(OCCCC[n+]2ccc(C)cc2)c(CCCCC)c1	OX1R antag-1 40, GPR7 antagonist 24 | GPR7 antag cf 70 | MCHR1 antagonist 79 | OX1R Ca confirm inactive | CHO Ca counter inactive
CNC(=S)/N=C/NOCc1ccc(Cl)cc1Cl	OX1R antag-1 41 | OX1R Ca confirm inactive | CHO Ca counter inactive
CC(=O)Oc1cccc(N2C(=O)c3cccc4c([N+](=O)[O-])ccc(c34)C2=O)c1	GPR7 antagonist 60, OX1R antag-2 115 | GPR7 antag cf 54 | MCHR1 antagonist 36 | OX1R HTRF confirm 99 | CHO-K1 HTRF cnt 72
C=CCOc1cccc(C(=O)/C=C2/C(=O)Nc3ccccc32)c1	GPR7 antagonist 43 | GPR7 antag cf 65 | MCHR1 antagonist 81 | OX1R Ca confirm inactive | CHO Ca counter inactive
O=C(NCC(=O)N(CCc1ccccc1)C(C(=O)NC1CCCC1)c1cccnc1)c1ccco1 (centres undefined)	none (no result: TAAR1 antagonist, TAAR1 agonist)
COC(=O)C[C@H]1C[C@H]2c3cc(NC(=O)Nc4ccc(F)cc4)ccc3O[C@H]2[C@@H](CO)O1	none (no result: CHO parental Ca, OX1R antag-1, GPR7 antagonist, OX1R antag-2)
Cc1cc(NC(=O)Cc2cn(C)c3ccccc23)ccc1Oc1cccnc1	none (no result: CHO parental Ca, OX1R antag-1, GPR7 antagonist, OX1R antag-2)
O=C(c1ccc([N+](=O)[O-])s1)N1CCN(c2ccc(C(F)(F)F)cn2)CC1	GPR7 antagonist 36, OX1R antag-2 99 | GPR7 antag cf 47 | MCHR1 antagonist 58 | OX1R HTRF confirm inactive | CHO-K1 HTRF cnt 19
O=C(c1ccco1)N1CCN(c2ncccn2)CC1	none | OX1R Ca confirm inactive | CHO Ca counter inactive
CS(=O)(=O)NNC(=O)C1Cc2c(ccc3ccccc23)O1 (centres undefined)	none
COc1ccc(NC(=O)COc2ccccc2Cc2ccccc2)cc1S(N)(=O)=O	GPR7 antagonist 42 | GPR7 antag cf 45 | MCHR1 antagonist 57 | OX1R Ca confirm inactive | CHO Ca counter inactive
Cc1[nH]c(=O)[nH]c(=O)c1S(=O)(=O)N1CCCC(C(=O)NCCc2ccc(Cl)cc2)C1 (centres undefined)	none (no result: TAAR1 antagonist, TAAR1 agonist) | OX1R Ca confirm inactive | CHO Ca counter inactive
